Assay results: publication PMC4096895 (Organic & biomolecular chemistry, 2014)

How the values were obtained:
[1] = target: β-galactosidase (A. oryzae) (Aspergillus oryzae, UniProt Q2UCU3); assay: Assay for the inhibited enzymatic substrate hydrolysis; format: biochemical; conditions: 50 mM acetate buffer pH 5.0, 30 °C
Amidine stability assay = format: physicochemical
In short: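 Test compound kept as a 0.168 M stock in nanopure water at ambient temperature, and aliquots were diluted into the incubation buffer. Samples were flash-frozen in liquid nitrogen and stored at −18°C until analysis. Quantification was by HPLC on a carbohydrate Na+ (8%) column at 80°C, with nanopure water as eluent at 0.4 mL/min and light-scattering detection.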

[2] = test system: β-galactosidase (A. oryzae); assay: Assay for enzymatic substrate hydrolysis; format: biochemical, Aspergillus oryzae; conditions: 50 mM acetate buffer pH 5.0, 30 °C, no inhibitor
[3] = Water solubility under the kinetic assay conditions; format: physicochemical; conditions: under the used assay condition (50 mM acetate buffer pH 5)

Sequence of β-galactosidase (A. oryzae) (Aspergillus oryzae, UniProt Q2UCU3) (Q2UCU3 19-1005): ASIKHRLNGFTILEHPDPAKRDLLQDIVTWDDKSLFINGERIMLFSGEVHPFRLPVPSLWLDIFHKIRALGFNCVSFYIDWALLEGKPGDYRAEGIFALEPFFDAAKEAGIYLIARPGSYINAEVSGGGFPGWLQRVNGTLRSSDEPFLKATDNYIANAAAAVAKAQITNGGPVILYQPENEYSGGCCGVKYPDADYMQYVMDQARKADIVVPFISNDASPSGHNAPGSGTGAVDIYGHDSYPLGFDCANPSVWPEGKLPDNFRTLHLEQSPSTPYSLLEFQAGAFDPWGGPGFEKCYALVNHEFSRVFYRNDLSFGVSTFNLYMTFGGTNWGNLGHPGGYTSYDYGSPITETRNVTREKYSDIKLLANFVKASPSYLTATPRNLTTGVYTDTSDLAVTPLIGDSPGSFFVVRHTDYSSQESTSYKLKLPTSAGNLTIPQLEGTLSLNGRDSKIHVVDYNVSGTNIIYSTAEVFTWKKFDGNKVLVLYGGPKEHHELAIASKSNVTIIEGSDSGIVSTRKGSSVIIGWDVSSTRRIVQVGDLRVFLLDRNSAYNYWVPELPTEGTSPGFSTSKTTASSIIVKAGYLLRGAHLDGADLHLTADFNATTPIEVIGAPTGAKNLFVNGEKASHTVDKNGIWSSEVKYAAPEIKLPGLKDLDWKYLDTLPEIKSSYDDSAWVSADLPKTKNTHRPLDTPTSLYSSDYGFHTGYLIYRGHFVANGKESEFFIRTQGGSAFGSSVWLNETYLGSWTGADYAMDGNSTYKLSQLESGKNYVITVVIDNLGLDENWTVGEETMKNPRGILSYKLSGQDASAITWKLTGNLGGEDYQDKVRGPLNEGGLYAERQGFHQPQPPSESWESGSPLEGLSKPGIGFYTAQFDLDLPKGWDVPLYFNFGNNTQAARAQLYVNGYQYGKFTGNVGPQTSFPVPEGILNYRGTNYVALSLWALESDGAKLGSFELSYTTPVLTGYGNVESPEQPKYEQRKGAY

For `Cc1ccc(CN=C2N[C@H](CO)[C@H](O)[C@H](O)[C@H]2O)cc1` [1d, p-methylbenzyl-D-galactonoamidine], the Ki ([1]; substrate 2a) was 0.0233 µM, the Ki ([1]; substrate 2b) was 0.0141 µM and the Ki ([1]; substrate 2c) was 0.0133 µM. For the same compound, the Ki ([1]; substrate 2e) was 0.0165 µM, the Ki ([1]; substrate 2f) was 0.0246 µM and the Ki ([1]; substrate 2g) was 0.0557 µM. It also gave a Ki ([1]; substrate 2i) of 0.0115 µM, a Ki ([1]; substrate 2k) of 0.008 µM and a Ki ([1]; substrate 2h) of 0.0151 µM. The Ki ([1]; substrate 2d) was 0.0116 µM, the stability (Amidine stability assay; 5 mM CAPS buffer at pH 10.5 and 0°C, preliminary results) was “sufficient stability” and the stability (Amidine stability assay; 5 mM TAPS buffer at pH 9 and 10°C, preliminary results) was “sufficient stability”. The stability (Amidine stability assay; 50 mM CAPS buffer at pH 10.5 and 72°C) was “insufficient stability”, the “stability (HPLC)” value (Amidine stability assay; acetate buffer at 30°C, same amount of time (3h)) was “no evidence for compound decomposition” and the time found stable (Amidine stability assay; nanopure water at 30, 50 or 72°C) was ≥ 3 h.
For `OCC1NC(=NCc2cccc(F)c2)C(O)C(O)C1O` [1f, 3-fluorobenzyl-D-galactonoamidine], the Ki ([1]; substrate 2a) was 0.0164 µM, the Ki ([1]; substrate 2b) was 0.0223 µM and the Ki ([1]; substrate 2c) was 0.0181 µM. It also gave a Ki ([1]; substrate 2e) of 0.0142 µM, a Ki ([1]; substrate 2f) of 0.0303 µM and a Ki ([1]; substrate 2g) of 0.0581 µM. It also gave a Ki ([1]; substrate 2i) of 0.0137 µM, a Ki ([1]; substrate 2k) of 0.0203 µM and a Ki ([1]; substrate 2h) of 0.0228 µM. For the same compound, the Ki ([1]; substrate 2d) was 0.0133 µM.
`O=[N+]([O-])c1ccccc1O[C@@H]1O[C@H](CO)[C@H](O)[C@H](O)[C@H]1O` [2a, 2-nitrophenyl-β-D-galactopyranoside, reference compound] gave a Km [2] of 1270 µM and a kcat [2] of 76.5 s⁻¹.
With `Cc1ccc(O[C@@H]2O[C@H](CO)[C@H](O)[C@H](O)[C@H]2O)c([N+](=O)[O-])c1` [2b, 4-Methyl-2-nitrophenyl-β-D-galactopyranoside] the Km [2] was 1490 µM and the kcat [2] was 80.13 s⁻¹.
Compound `O=[N+]([O-])c1cc(F)ccc1O[C@@H]1O[C@H](CO)[C@H](O)[C@H](O)[C@H]1O` [2c, 4-Fluoro-2-nitrophenyl-β-D-galactopyranoside] has a Km [2] of 1240 µM and a kcat [2] of 77.63 s⁻¹.
In the case of `O=[N+]([O-])c1cc(Cl)ccc1O[C@@H]1O[C@H](CO)[C@H](O)[C@H](O)[C@H]1O` [2d, 4-Chloro-2-nitrophenyl-β-D-galactopyranoside], the Km [2] is reported as 960 µM and the kcat [2] is reported as 68.97 s⁻¹.
Work on `O=[N+]([O-])c1cc(Br)ccc1O[C@@H]1O[C@H](CO)[C@H](O)[C@H](O)[C@H]1O` [2e, 4-Bromo-2-nitrophenyl-β-D-galactopyranoside] yielded a Km [2] of 1100 µM and a kcat [2] of 64.7 s⁻¹.
In the case of `O=[N+]([O-])c1ccc(F)cc1O[C@@H]1O[C@H](CO)[C@H](O)[C@H](O)[C@H]1O` [2f, 5-Fluoro-2-nitrophenyl-β-D-galactopyranoside], the Km [2] is reported as 1780 µM and the kcat [2] is reported as 64.77 s⁻¹.
`Cc1ccc([N+](=O)[O-])c(O[C@@H]2O[C@H](CO)[C@H](O)[C@H](O)[C@H]2O)c1` [2g, 5-Methyl-2-nitrophenyl-β-D-galactopyranoside] showed a Km [2] of 4270 µM and a kcat [2] of 70.15 s⁻¹.
In the case of `O=[N+]([O-])c1ccc(O[C@@H]2O[C@H](CO)[C@H](O)[C@H](O)[C@H]2O)cc1` [2h, 4-nitrophenyl-β-D-galactopyranoside, reference compound], the Km [2] is reported as 840 µM and the kcat [2] is reported as 53.97 s⁻¹.
`O=[N+]([O-])c1ccc(O[C@@H]2O[C@H](CO)[C@H](O)[C@H](O)[C@H]2O)c(F)c1` [2i, 2-Fluoro-4-nitrophenyl-β-D-galactopyranoside] gave a Km [2] of 920 µM and a kcat [2] of 61.17 s⁻¹.
In the case of `O=[N+]([O-])c1ccc(O[C@@H]2O[C@H](CO)[C@H](O)[C@H](O)[C@H]2O)c(Cl)c1` [2k, 2-Chloro-4-nitrophenyl-β-D-galactopyranoside], the Km [2] is reported as 700 µM and the kcat [2] is reported as 39.68 s⁻¹.
In the case of `COc1ccc(O[C@@H]2O[C@H](CO)[C@H](O)[C@H](O)[C@H]2O)c([N+](=O)[O-])c1` [2p, 4-Methoxy-2-nitrophenyl-β-D-galactopyranoside], the water solubility [3] is reported as “surprising low water solubility”.
